Assay outcomes (PubChem BioAssay)
Pf Dd2 growth: P. falciparum Dd2 growth inhibition | AID 1159554 | activity change, % at 10 µM | actives 2.3% (n = 94,000) | SYBR Green, 72 h; hits give low values; in the data active = activity change below about -80%
GASC1 inh: KDM4C (human) demethylase inhibition; actives 0.15% (n = 96,000); Q9H3R0; AID 720574; inhibition, % at 12.5 µM; GST-KDM4C 2-372, H3K9me3 peptide, LANCE TR-FRET;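 active = mean replicate inhibition above about 25%, with at least 55% of replicates also reaching it, limit read from the data, passing the limit was not always enough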
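System: N-terminal GST-fused human GASC-1 (KDM4C) fragment, residues 2-372 / Amount: 10 nM GST-KDM4C in enzyme reaction / Also added: H3K9me3 peptide with Fe(II)/2OG / Times: 30 min demethylation and 1 h detection at room temperature / Signal: LANCE TR-FRET / Read-out basis: Fall in 671/618 emission ratio as inhibition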
IDH1 mut inh: blocks human IDH1 R132H reductase activity; diaphorase/resazurin fluorescence, 60 min; inhibition, % at 10 µM; actives 0.18% (n = 70,000); in the data active = inhibition above about 34%;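 also: 0% = DMSO and 100% = no enzyme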
Target sequence (O75874 whole entry R132H): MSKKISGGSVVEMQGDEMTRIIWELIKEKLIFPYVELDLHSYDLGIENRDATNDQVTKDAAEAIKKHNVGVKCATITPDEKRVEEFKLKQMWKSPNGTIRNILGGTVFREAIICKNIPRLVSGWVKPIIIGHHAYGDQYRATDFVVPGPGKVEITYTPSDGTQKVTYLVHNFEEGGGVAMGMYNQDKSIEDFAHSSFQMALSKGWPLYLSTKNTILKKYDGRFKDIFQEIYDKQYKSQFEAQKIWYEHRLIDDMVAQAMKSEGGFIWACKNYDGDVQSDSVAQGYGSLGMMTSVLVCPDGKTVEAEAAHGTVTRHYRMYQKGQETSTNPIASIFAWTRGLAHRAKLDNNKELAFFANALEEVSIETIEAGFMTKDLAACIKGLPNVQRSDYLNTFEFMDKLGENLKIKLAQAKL
* = called active by the depositor; ? = inconclusive; . = not tested or not shown. The entries come from a sample that favours hits as a whole.

SMILES	Pf Dd2 growth	GASC1 inh	IDH1 mut inh
O=C(c1cccnc1)N1CC(=O)N2[C@H](C1)[C@@H](c1ccc(-c3cccnc3)cc1)[C@@H]2CO	-87.2*	-0.3	.
CCCC(=O)N1CCC2(CC1)CN(Cc1ccc(Cl)cc1)[C@@H](CO)c1[nH]c3cc(OC)ccc3c12	-84.4*	-2.1	.
Cc1noc(C)c1S(=O)(=O)N(C)C[C@H]1OCCCC[C@H](C)Oc2ccc(NC(=O)Nc3ccccc3)cc2C(=O)N([C@@H](C)CO)C[C@@H]1C	?	-2.5	1.4
C[C@@H]1CCCCO[C@H](CN(C)Cc2ccc(C(=O)Nc3ccccc3N)cc2)[C@@H](C)CN([C@H](C)CO)C(=O)c2cc(NS(=O)(=O)c3ccccc3)ccc2O1	-88.9*	1.1	0.4
Cc1noc(C)c1S(=O)(=O)Nc1ccc2c(c1)C(=O)N([C@H](C)CO)C[C@H](C)[C@H](CN(C)Cc1ccc(C(=O)Nc3ccccc3N)cc1)O2	-74.4	-0.5	.
C[C@@H]1CN([C@H](C)CO)C(=O)Cc2cc(NC(=O)Cn3cnnn3)ccc2O[C@H]1CN(C)S(=O)(=O)c1ccc(Cl)cc1	-1.0	1.1	1.4
C[C@@H]1CCCCO[C@@H](CN(C)C(=O)Nc2cccc3ccccc23)[C@@H](C)CN([C@H](C)CO)C(=O)c2cc(NC(=O)Nc3ccc4c(c3)OCO4)ccc2O1	-87.4*	1.1	.
C[C@@H]1CN([C@H](C)CO)C(=O)c2cc(NC(=O)NC3CCCCC3)ccc2O[C@@H](C)CCCCO[C@@H]1CN(C)S(=O)(=O)c1ccc(Cl)cc1	.	0.0	-0.4
CC(C)(O)C#Cc1ccc([C@H]2[C@H](CO)N3CCCCN(C(=O)c4ccc(F)cc4)C[C@@H]23)cc1	-94.3*	-1.1	.
CC=Cc1ccc2n(c1=O)C[C@H]1[C@H](CO)[C@@H](C(=O)N3CCCCC3)N(CC3CC3)[C@@H]21 (mixture of isomers)	-0.9	1.8	.
COc1ccc2c3c(n(C)c2c1)[C@H](CO)NCC31CN(Cc2ccc(F)cc2)C1	-84.5*	-1.0	.
COc1ccc2c3c([nH]c2c1)[C@H](CO)N(C(=O)Nc1ccc(F)cc1)CC31CCN(Cc2cc(-c3ccccc3)on2)CC1	-87.1*	0.1	.
COc1ccc(S(=O)(=O)N2CC[C@@H]3[C@H](CO)Nc4ccc(-c5ccc(C#N)cc5)cc4[C@@H]32)cc1	-54.2	7.0	.
COc1ccc(NC(=O)N(C)C[C@H]2OCCCC[C@@H](C)Oc3ccc(NC(=O)Nc4cccc5ccccc45)cc3C(=O)N([C@H](C)CO)C[C@@H]2C)cc1	-77.9	-1.7	.
N#C[C@H]1[C@@H](c2ccc(C#Cc3ccc(F)cc3)cc2)[C@H](CO)N1C(=O)C1CCCC1	-71.6	-2.6	.
C[C@@H]1CN([C@H](C)CO)C(=O)c2cccc(NC(=O)C3CC3)c2O[C@H]1CN(C)C(=O)Nc1ccc(C(F)(F)F)cc1	-5.6	1.5	1.1
C[C@H]1CN([C@@H](C)CO)C(=O)c2c(c3ccccc3n2C)-c2ccccc2CO[C@H]1CN(C)S(=O)(=O)c1ccc(F)cc1	-87.1*	-2.4	0.2
C[C@H](CO)N1C[C@H](C)[C@@H](CN(C)C)Oc2ccc(N(C)C)cc2CC1=O	-7.9	0.4	-0.9
COCC(=O)N(C)C[C@@H]1Oc2ncc(C#CC3(O)CCCC3)cc2C(=O)N([C@H](C)CO)C[C@@H]1C	4.0	3.0	-0.4
C[C@H]1CN([C@@H](C)CO)C(=O)Cc2cc(NC(=O)Nc3cccc4ccccc34)ccc2O[C@H]1CN(C)C	7.2	-0.2	0.1
C[C@@H]1CN([C@@H](C)CO)C(=O)c2cccc(NC(=O)CCCCCC(=O)Nc3ccccc3N)c2O[C@H]1CN(C)S(=O)(=O)c1ccc(F)cc1	-75.9	-2.4	.
COc1ccc(S(=O)(=O)N(C)C[C@@H]2Oc3cc(-c4ccccc4OC)ccc3S(=O)(=O)N([C@H](C)CO)C[C@H]2C)cc1	-87.3*	-1.6	0.0
COc1ccc(NC(=O)CSc2nc(O)cc(=O)n2-c2ccc(C)cc2)cc1	.	.	-0.1
C[C@H](CO)N1C[C@H](C)[C@@H](CN(C)S(=O)(=O)c2ccc(F)cc2)Oc2ccc(NC(=O)Cc3cn(C)c4ccccc34)cc2CC1=O	-17.2	0.9	-0.2
Cc1cc(C)n(CC(O)COc2ccc3cc(Br)ccc3c2)n1 (stereo not given)	.	.	0.7
COc1ccc2c3c([nH]c2c1)[C@@H](CO)N(C(C)=O)CC31CCN(Cc2cc(-c3ccccc3)on2)CC1	-66.5	0.8	.
